Experimental data published in ChEMBL document CHEMBL4411342, “Pyrrolomycins as antimicrobial agents. Microwave-assisted organic synthesis and insights into their antimicrobial mechanism of action” (Bioorg Med Chem, 2019).

Tests used:
[1] = tested on: Staphylococcus aureus; assay: Antibiofilm activity against Staphylococcus aureus ATCC 25923 after 24 hrs by crystal violet staining based assay; assay type: functional, organism-based; conditions: ATCC 25923, 24 h
Summary of the method: (§1)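 Overnight TSB + 2% w/v glucose cultures (37 °C, 24 h) diluted to 0.5 McFarland, inoculated into 96-well plates of TSB/2% glucose with compound (100 µg/mL screen, or 100–0.001 µM for IC50). Static 37 °C, 24 h; wells PBS-washed, 0.1% crystal violet 30 min, solubilized in 33% acetic acid, OD 540 nm. % inhibition vs growth control; duplicates, ≥3 independent experiments.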

[2] = tested on: Staphylococcus aureus; assay: Inhibition of Staphylococcus aureus AtlA assessed as reduction in biofilm formation at 1 uM measured after 24 hrs
Summary of the method: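 S. aureus overnight culture (TSB + 2% glucose, 37 °C, 200 rpm) inoculated 1:100 into TSB/2% glucose containing 1 µM compound (from DMSO stock) in 24-well plates. Static incubation at 37 °C for 24 h. Biofilm inhibition is expressed relative to untreated cultures. Untreated and 0.1% DMSO controls. Triplicate cultivations.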

[3] = tested on: Pseudomonas aeruginosa; assay: Antibiofilm activity against Pseudomonas aeruginosa ATCC 15442 after 24 hrs by crystal violet staining based assay; assay type: functional, organism-based; conditions: ATCC 15442, 24 h; summary of the method: as §1
[4] = tested on: Staphylococcus aureus; assay: Inhibition of Staphylococcus aureus AtlA assessed as reduction in enzyme activity at 1 uM measured after 24 hrs y methylene blue staining based zymography relative to control
Summary of the method: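 Spent medium from 24 h static S. aureus cultures (1 µM compound; untreated and 0.1% DMSO controls) was centrifuged, and the supernatant was lyophilized and resuspended in Tris-HCl pH 7.4. Proteins were run on 12% SDS-PAGE containing 1 mg/mL Micrococcus lysodeikticus cells. The gel was renatured (Triton X-100 buffer, 37 °C, 16–48 h) and stained with 0.1% methylene blue. Clear bands were quantified by densitometry as lysozyme µg equivalents, in triplicate.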

[5] = molecular target: T1, Sortase A (Staphylococcus aureus, UniProt Q9S446); assay: Inhibition of Staphylococcus aureus SrtA using dabcyl-QALPETGEE-edans as substrate preincubated for 1 hr followed by substrate addition and measured at 1 min interval for 1 hr by fluorescence assay
T1 sequence (Q9S446 whole entry): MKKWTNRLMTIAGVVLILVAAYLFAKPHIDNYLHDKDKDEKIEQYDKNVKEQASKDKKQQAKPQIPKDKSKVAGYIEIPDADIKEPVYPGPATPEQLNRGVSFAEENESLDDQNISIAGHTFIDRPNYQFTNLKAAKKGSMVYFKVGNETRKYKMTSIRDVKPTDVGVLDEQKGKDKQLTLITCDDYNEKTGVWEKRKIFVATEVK
Summary of the method: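 Recombinant S. aureus SrtA (10 µM) preincubated 1 h at 37 °C in 50 mM Tris-HCl, 5 mM CaCl2, 150 mM NaCl, pH 7.5 with increasing inhibitor levels; FRET peptide added to 50 µM final. Cleavage fluorescence read at ex 350/em 495 nm; progress curves used for IC50. Stocks 10 mM in DMSO; berberine chloride positive control, enzyme-free substrate negative control.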

O=C(c1cc(Br)ccc1O)c1[nH]c(Br)c(Cl)c1Br
IC50 [1]: 8.7 nM
inhibition [2]: < 80%
IC50 [3]: 78.9 µM
fold change (FC) [4]: 2
IC50 [5]: 250 µM

O=C(c1cc(Br)cc(Br)c1O)c1[nH]c(Br)c(Br)c1Br
IC50 [1]: 3.4 nM
inhibition [2]: < 80%
IC50 [3]: 74.8 µM
fold change (FC) [4]: 2
IC50 [5]: 140 µM

O=C(c1cc(Cl)cc(Cl)c1O)c1[nH]c(Cl)c(Br)c1Cl
IC50 [1]: 24.7 nM
IC50 [3]: 18.6 µM
IC50 [5]: 160 µM

O=C(c1cc(Cl)cc(Cl)c1O)c1[nH]c(Cl)c(Cl)c1Br
IC50 [1]: 100 nM
IC50 [3]: 170 µM
IC50 [5]: 130 µM

O=C(c1cc(Cl)cc(Cl)c1O)c1[nH]c(Br)c(Br)c1Br
IC50 [1]: 20300 nM
IC50 [3]: 106 µM
IC50 [5]: 130 µM

O=C(c1cc(Cl)c(Cl)[nH]1)c1cc(Cl)cc(Cl)c1O
IC50 [1]: 920 nM
IC50 [3]: 236 µM
IC50 [5]: 300 µM
